The source of these data is ChEMBL document CHEMBL1124437, “Analogues of cisplatin derived from diaminodideoxytetritols. Synthesis and activity against the ADJ/PC6 plasmacytoma in mice” (J Med Chem, 1989).

The nature of data set [1]: Therapeutic index is the ratio of LD50 to ED90. The method, boiled down: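 In female Balb-C mice bearing subcutaneous ADJ/PC6 tumor, dosed ip or po at 5, 25, 125 and 625 mg per kg (six animals per dose). Therapeutic index is the 50% lethal dose divided by the dose causing 90% tumor regression (LD50/ED90).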
The test system of data set [2] is Mus musculus. In words: Antitumor activity against ADJ/PC6 tumor subcutaneously implanted into female intraperitoneal compound administration. The class given is functional, organism-based. In short, it runs like this: (§1)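 ADJ/PC6 plasmacytoma implanted subcutaneously in female Balb-C mice, with compound given by intraperitoneal injection. Four dose levels were tested (5, 25, 125 and 625 mg per kg), six mice per dose. LD50 is the 50% lethal dose, ED90 is the dose giving 90% tumor regression, and therapeutic index = LD50/ED90.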

The subject of data set [3] is Mus musculus. The experiment in a line: Compound was screened for antitumor activity against ADJ/PC6 tumor subcutaneously implanted into female intraperitoneal compound administration. The class given is functional, organism-based. In short, it runs like this: as §1

In the case of CISPLATIN [listing 1 of 2 here], the TI in data set [1] is recorded as 8.1.

Substance CISPLATIN [listing 2 of 2 here] returned an LD50 in data set [2] of 13 mg/kg.

Consider “cis-dichloro(cis-5,6-diamino-1,3-dioxepane)platinum (II) [listing 1 of 2 here]”, for which the TI in data set [1] amounted to 4.1.

Turning to “cis-dichloro(cis-5,6-diamino-1,3-dioxepane)platinum (II) [listing 2 of 2 here]”, the LD50 in data set [3] was determined as 41.5 mg/kg.
